In ChEMBL document CHEMBL4033702, “Challenges in the development of an M4 PAM preclinical candidate: The discovery, SAR, and in vivo characterization of a series of 3-aminoazetidine-derived amides” (Bioorg Med Chem Lett, 2017):
pEC50, pIC50: −log10 of the molar value.

How the values were obtained:
[1] = target: T1, Muscarinic acetylcholine receptor M4 (Homo sapiens, UniProt P08173); test: Positive allosteric modulation of human M4 receptor expressed in CHO cells co-expressing Gqi5 assessed as increase in acetylcholine-induced calcium mobilization
T1 sequence (P08173 whole entry): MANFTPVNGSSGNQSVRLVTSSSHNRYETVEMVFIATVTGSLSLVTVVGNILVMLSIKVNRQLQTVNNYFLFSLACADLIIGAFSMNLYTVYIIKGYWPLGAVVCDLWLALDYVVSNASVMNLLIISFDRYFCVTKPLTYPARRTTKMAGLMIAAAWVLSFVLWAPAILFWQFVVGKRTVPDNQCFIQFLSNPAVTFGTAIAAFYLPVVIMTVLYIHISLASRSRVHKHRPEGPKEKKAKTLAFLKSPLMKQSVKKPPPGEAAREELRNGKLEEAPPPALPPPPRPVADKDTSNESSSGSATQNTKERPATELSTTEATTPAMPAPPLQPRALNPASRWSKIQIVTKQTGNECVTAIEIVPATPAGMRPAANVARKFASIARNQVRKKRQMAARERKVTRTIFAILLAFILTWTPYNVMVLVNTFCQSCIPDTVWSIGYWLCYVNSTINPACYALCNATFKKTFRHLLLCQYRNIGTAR

[2] = target: T2, Muscarinic acetylcholine receptor M4 (Homo sapiens) (UniProt P08173); test: Positive allosteric modulation of human M4 receptor expressed in CHO cells co-expressing Gqi5 assessed as increase in acetylcholine-induced calcium mobilization relative to acetylcholine; format: functional, cell-based
T2 sequence (whole entry): T1 sequence (P08173 whole entry)
Procedure, shortened: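 Calcium mobilization in CHO cells stably co-expressing hM4 and Gqi5, tested in the presence of a fixed EC20 concentration of acetylcholine. Values are means of three independent experiments, each run in triplicate.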

[3] = target: Cytochrome P450 2D6 (Homo sapiens, UniProt P10635); test: Inhibition of CYP2D6 (unknown origin); format: ADME
Chain of Cytochrome P450 2D6 (P10635 whole entry): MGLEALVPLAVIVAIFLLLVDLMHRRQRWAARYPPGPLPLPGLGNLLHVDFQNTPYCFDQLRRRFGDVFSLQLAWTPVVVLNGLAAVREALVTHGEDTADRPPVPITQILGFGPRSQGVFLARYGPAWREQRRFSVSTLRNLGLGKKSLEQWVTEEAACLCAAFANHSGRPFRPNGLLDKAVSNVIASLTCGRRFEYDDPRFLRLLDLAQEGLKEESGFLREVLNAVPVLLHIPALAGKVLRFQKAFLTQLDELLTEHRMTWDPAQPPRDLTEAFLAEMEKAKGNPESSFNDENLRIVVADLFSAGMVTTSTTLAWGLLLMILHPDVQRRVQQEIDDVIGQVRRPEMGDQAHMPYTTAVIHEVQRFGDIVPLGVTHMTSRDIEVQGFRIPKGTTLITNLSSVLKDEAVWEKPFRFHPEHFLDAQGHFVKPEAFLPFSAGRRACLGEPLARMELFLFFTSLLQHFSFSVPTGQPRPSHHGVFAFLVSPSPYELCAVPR

[4] = test system: Rattus norvegicus; test: Reversal of amphetamine-induced hyperlocomotion in Sprague-Dawley rat at 1 mg/kg, po pretreated 30 mins post habituation in the chamber followed by amphetamine injection after 30 mins measured after 60 mins; format: functional
Procedure, shortened: (§1)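 Male Sprague-Dawley rats, n = 6–24 per dose group, were habituated in the chamber for 30 min. The compound or vehicle (10% tween-80 in water, v/v) was then given orally. Amphetamine 0.75 mg/kg was injected subcutaneously 30 min later. Total ambulations over t = 60–120 min gave % reversal of AHL, reported as mean ± SEM.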

[5] = test system: Rattus norvegicus; test: Reversal of amphetamine-induced hyperlocomotion in Sprague-Dawley rat at 3 mg/kg, po pretreated 30 mins post habituation in the chamber followed by amphetamine injection after 30 mins measured after 60 mins; format: functional; procedure, shortened: as §1
[6] = target: T2, Muscarinic acetylcholine receptor M4 (Homo sapiens); test: Activity at human M4 receptor assessed as acetylcholine-induced calcium mobilization; format: functional
[7] = test system: Rattus norvegicus; test: Reversal of amphetamine-induced hyperlocomotion in Sprague-Dawley rat assessed as plasma concentration required for the effect at 3 mg/kg, po pretreated 30 mins post habituation in the chamber followed by amphetamine injection after 30 mins measured at 1.5 hrs post dose; format: functional, organism-based
Procedure, shortened: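 Rat AHL study: oral dosing 30 min after chamber habituation, then amphetamine 0.75 mg/kg s.c. 30 min later. Terminal plasma concentrations in the study animals were measured 1.5 hr after compound administration. From these, an in vivo plasma EC50 was derived, both total and unbound.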

[8] = test system: Salmonella typhimurium; test: Mutagenicity in Salmonella typhimurium by Ames test; format: toxicity; details: salmonella enterica subsp. enterica serovar typhimurium
[9] = target: Sodium-dependent dopamine transporter (Homo sapiens, UniProt Q01959); test: Displacement of [3H]BTCP from human recombinant dopamine transporter expressed in CHO cells; format: cell-based
Chain of Sodium-dependent dopamine transporter (Q01959 whole entry): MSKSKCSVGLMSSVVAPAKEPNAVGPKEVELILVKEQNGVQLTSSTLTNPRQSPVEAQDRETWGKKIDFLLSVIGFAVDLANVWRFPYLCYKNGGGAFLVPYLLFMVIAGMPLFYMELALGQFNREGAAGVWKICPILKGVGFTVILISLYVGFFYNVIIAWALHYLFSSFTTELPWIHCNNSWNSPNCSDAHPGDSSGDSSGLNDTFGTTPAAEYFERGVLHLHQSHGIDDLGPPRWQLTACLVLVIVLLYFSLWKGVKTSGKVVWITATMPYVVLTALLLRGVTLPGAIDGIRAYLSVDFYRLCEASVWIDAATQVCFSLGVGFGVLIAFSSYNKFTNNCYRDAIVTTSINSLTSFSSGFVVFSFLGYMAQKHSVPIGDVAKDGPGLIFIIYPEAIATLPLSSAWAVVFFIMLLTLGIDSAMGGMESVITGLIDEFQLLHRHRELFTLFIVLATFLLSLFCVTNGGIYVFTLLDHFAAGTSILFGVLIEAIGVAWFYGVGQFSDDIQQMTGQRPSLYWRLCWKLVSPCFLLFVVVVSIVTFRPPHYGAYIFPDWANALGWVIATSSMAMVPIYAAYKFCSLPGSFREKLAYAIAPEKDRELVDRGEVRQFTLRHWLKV

[10] = target: T3, Cytochrome P450 2C19 (Homo sapiens, UniProt P33261); test: Inhibition of CYP2C19 (unknown origin); format: ADME
T3 sequence (P33261 whole entry): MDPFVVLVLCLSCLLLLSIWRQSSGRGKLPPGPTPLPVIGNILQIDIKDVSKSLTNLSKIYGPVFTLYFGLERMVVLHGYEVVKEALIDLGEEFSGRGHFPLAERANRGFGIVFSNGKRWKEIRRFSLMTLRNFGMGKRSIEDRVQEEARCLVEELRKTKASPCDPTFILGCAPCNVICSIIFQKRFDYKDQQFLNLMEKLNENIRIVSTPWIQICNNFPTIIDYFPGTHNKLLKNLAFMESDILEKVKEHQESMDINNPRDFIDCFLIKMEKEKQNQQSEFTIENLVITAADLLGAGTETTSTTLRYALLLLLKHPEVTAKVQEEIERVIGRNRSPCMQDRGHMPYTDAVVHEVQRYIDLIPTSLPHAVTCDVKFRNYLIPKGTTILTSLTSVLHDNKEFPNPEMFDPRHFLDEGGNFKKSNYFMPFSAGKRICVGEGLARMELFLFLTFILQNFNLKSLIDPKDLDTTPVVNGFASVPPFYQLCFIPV

[11] = target: T3, Cytochrome P450 2C19; test: Time-dependent inhibition of CYP2C19 (unknown origin); format: ADME
[12] = Clearance in iv or po dosed Sprague-Dawley rat; format: ADME, organism-based; details: in vivo
Procedure, shortened: (§2)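 IV and PO pharmacokinetics in male Sprague-Dawley rats, n = 1–3. The oral dose was a 2–3 mg/kg solution. Plasma clearance, Vss and oral bioavailability were determined.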

[13] = test system: Canis familiaris; test: Volume of distribution at steady state in iv or po dosed Mongrel dog; format: ADME, organism-based, Canis lupus familiaris; details: in vivo
Procedure, shortened: (§3)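 IV and PO pharmacokinetics in female mongrel dogs, n = 1–2. The oral dose was a 2–3 mg/kg solution. Vss and oral bioavailability were determined.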

[14] = test system: Rattus norvegicus; test: Oral bioavailability in Sprague-Dawley rat at 2 to 3 mg/kg; format: ADME, organism-based; details: in vivo; procedure, shortened: as §2
[15] = test system: Canis familiaris; test: Oral bioavailability in Mongrel dog at 2 to 3 mg/kg; format: ADME, organism-based, Canis lupus familiaris; details: in vivo; procedure, shortened: as §3
[16] = test system: Brain; test: Drug level in Sprague-Dawley rat brain at 0.3 mg/kg, po; format: ADME, organism-based; details: in vivo, read-out: Drug uptake

Compound `Cc1nnc2sc(C(=O)NC3CN(c4cccc(F)c4F)C3)c(N)c2c1C` has a pEC50 [1] of 7.72, a %max [2] of 88% and a pIC50 [3] of 4.85. For the same compound, the Activity [4] was 64%, the Activity [5] was 74% and the Kb [6] was 2000 nM. The fEC50 [7] was 0.66 nM, the pEC50 ([7]; Rattus norvegicus, Sprague-Dawley) was 7.13 and the Activity [8] was “Non-Toxic”. For the same compound, the pIC50 [9] was 6.35, the pIC50 [10] was 5.20 and the TDI [11] was “Not Active”. For the same compound, the clearance [12] was 16 mL/min/kg, the Vdss [13] was 1.6 L/kg and the F [14] was 38%. It also gave an F [15] of 20% and a concentration [16] of 37 nM.
